Key:
[1] = Drug excretion in human urine assessed as total amount of drug eliminated treated with oxcarbazepine at 300 mg, po administered as one-film coated tablet by high-performance liquid chromatography; format: ADME, organism-based; conditions: read-out: Ae
How it was run: (§1)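 300 mg oral tablet given to 12 healthy adults. Urine was collected in fractions up to 72 h and kept at 2–8 °C, then frozen at -20 °C. Analytes were measured by HPLC before and after β-glucuronidase hydrolysis (pH 6.7, 37 °C, about 15 h). Renal clearance was Ae/plasma AUC. Urinary terminal half-life came from log-linear slopes between 4–18 h and 40–64 h.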

[2] = Renal clearance in human treated with oxcarbazepine at 300 mg, po administered as one-film coated tablet by high-performance liquid chromatography; format: ADME, organism-based, Kidney; conditions: in vivo; how it was run: as §1
[3] = Apparent terminal half life in human plasma treated with oxcarbazepine at 300 mg, po administered as one-film coated tablet by high-performance liquid chromatography; format: ADME, organism-based; conditions: read-out: betat1/2(app) (converted)
How it was run: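 Healthy adult volunteers (6 male, 6 female), randomized two-way crossover with at least one week washout; single oral 300 mg film-coated oxcarbazepine tablet, fasting. Heparinized plasma sampled 0–72 h post dose, stored -80 C; MHD enantiomers quantified by enantioselective HPLC.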

[4] = Terminal half life in human urine treated with oxcarbazepine at 300 mg, po administered as one-film coated tablet by high-performance liquid chromatography; format: ADME, organism-based; conditions: read-out: beta t1/2 (converted); how it was run: as §1
[5] = Renal clearance in human treated with monohydroxy derivative of OXC at 250 mg, iv administered as infusion over 30 mins by high-performance liquid chromatography; format: ADME, organism-based, Kidney; conditions: in vivo
How it was run: (§2)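 250 mg racemic MHD infused intravenously over 30 min to 12 healthy adults. Plasma was drawn at 0 to 30 min and up to 72 h, and urine was fractionated to 72 h. Enantioselective HPLC was used. Renal clearance was Ae/AUC; Vss was CL_T·MRT (AUMC/AUC). Urinary half-life came from log-linear slopes between 4–18 h and 40–64 h.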

[6] = Apparent terminal half life in human plasma treated with monohydroxy derivative of OXC at 250 mg, iv administered as infusion over 30 mins by high-performance liquid chromatography; format: ADME, organism-based; conditions: read-out: betat1/2(app) (converted)
How it was run: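 Healthy adult volunteers (6 male, 6 female), randomized two-way crossover with at least one week washout; single 250 mg racemic MHD infused i.v. over 30 min. Heparinized plasma sampled 0–30 min then 1–72 h after start of infusion, stored -80 C; enantiomers quantified by enantioselective HPLC.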

[7] = Volume of distribution at steady state in human treated with monohydroxy derivative of OXC at 250 mg, iv administered as infusion over 30 mins by high-performance liquid chromatography; format: ADME, organism-based; conditions: in vivo, read-out: Vdss; how it was run: as §2
[8] = Terminal half life in human urine treated with monohydroxy derivative of OXC at 250 mg, iv administered as infusion over 30 mins by high-performance liquid chromatography; format: ADME, organism-based; conditions: read-out: beta t1/2 (converted); how it was run: as §2
[9] = Tmax in human treated with oxcarbazepine at 300 mg, po administered as one-film coated tablet by high-performance liquid chromatography; format: ADME, organism-based; conditions: in vivo
How it was run: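 Healthy adults (6 male, 6 female) took a single dose under fasting conditions in an open randomized two-way crossover with at least one week washout. Heparinized plasma was sampled at 0, 1, 2, 3, 4, 6, 8, 10, 24, 32, 48, 56 and 72 h, and stored at -80 C. Analytes were measured by HPLC (UV 210 nm for MHD). Cmax and Tmax are the highest observed concentration and its time relative to dosing.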

[10] = Cmax in human treated with oxcarbazepine at 300 mg, po administered as one-film coated tablet by high-performance liquid chromatography; format: ADME, organism-based; set-up: dose 300 mg, route oral; conditions: in vivo
How it was run: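 Healthy adults (6 male, 6 female), single 300 mg film-coated tablet by mouth, fasting, in a randomized two-way crossover with at least one week of washout. Venous heparinized blood was drawn at 0–72 h. Plasma was separated at 2200 g and stored at -80 °C. Non-enantioselective and enantioselective HPLC were used. Cmax/tmax were the observed peak; AUC was by linear trapezoidal rule.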

[11] = AUC (0 to 72 hrs) in human treated with monohydroxy derivative of OXC at 150 mg, iv administered as single dose by high-performance liquid chromatography; format: ADME, organism-based; set-up: dose 150 mg, time < 72 hr, route intravenous; conditions: plasma
How it was run: (§3)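 Pilot ascending-dose study: one healthy subject per level received 150, 200 or 250 mg racemic MHD intravenously as a single dose. Plasma was sampled to 72 h and assayed by non-enantioselective and enantioselective HPLC. AUC(0-72h) was computed by the linear trapezoidal method.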

[12] = AUC (0 to 72 hrs) in human treated with monohydroxy derivative of OXC at 200 mg, iv administered as single dose by high-performance liquid chromatography; format: ADME, organism-based; set-up: time < 72 hr, dose 200 mg, route intravenous; conditions: plasma; how it was run: as §3
[13] = AUC (0 to 72 hrs) in human treated with monohydroxy derivative of OXC at 250 mg, iv administered as single dose by high-performance liquid chromatography; format: ADME, organism-based; set-up: dose 250 mg, time < 72 hr, route intravenous; conditions: plasma; how it was run: as §3
[14] = Total plasma clearance in human treated with monohydroxy derivative of OXC at 150 mg, iv administered as single dose by high-performance liquid chromatography; format: ADME, organism-based
How it was run: (§4)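 Pilot study: single intravenous racemic MHD at 150, 200 or 250 mg, one subject per dose. Plasma was sampled to 72 h and analysed by HPLC. Total plasma clearance was computed as Dose/AUC, with AUC from the linear trapezoidal rule.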

[15] = Total plasma clearance in human treated with monohydroxy derivative of OXC at 200 mg, iv administered as single dose by high-performance liquid chromatography; format: ADME, organism-based; how it was run: as §4
[16] = Total plasma clearance in human treated with monohydroxy derivative of OXC at 250 mg, iv administered as single dose by high-performance liquid chromatography; format: ADME, organism-based; how it was run: as §4
[17] = Tmax in human treated with monohydroxy derivative of OXC at 250 mg, iv administered as infusion over 30 mins by high-performance liquid chromatography; format: ADME, organism-based; conditions: in vivo
How it was run: (§5)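 Healthy adults (6 male, 6 female) in an open randomized two-way crossover with at least one week washout. Venous heparinized plasma was sampled at 0, 5, 10, 15, 20, 25 and 30 min and at 1-72 h after the start of infusion, and stored at -80 C. Analytes were measured by non-enantioselective and enantioselective HPLC. Tmax is the observed time of peak concentration, reported as a median.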

[18] = Cmax in human treated with monohydroxy derivative of OXC at 250 mg, iv administered as infusion over 30 mins by high-performance liquid chromatography; format: ADME, organism-based; set-up: dose 250 mg, route intravenous; conditions: in vivo; how it was run: as §5

CL renal [2] [mL/min]	half-life [3] [h]	half-life [4] [h]	CL renal at 0.5 h [5] [mL/min]	half-life [6] [h]	Vd [7] [L]	half-life [8] [h]	AUC(0-t) at 72 h [11] [µM·h]	AUC(0-t) at 72 h [12] [µM·h]	AUC(0-t) at 72 h [13] [µM·h]	clearance [14] [mL/min]	clearance [15] [mL/min]	clearance [16] [mL/min]	SMILES	dose excreted [1] [%]	Tmax [9] [h]	Cmax [10] [nM]	Tmax [17] [h]	Cmax [18] [nM]
16.7	15.8	7	15	9	54.7	9	55.7	59.1	132	88.3	111	62.2	NC(=O)N1c2ccccc2C[C@@H](O)c2ccccc21	4.85	3.5	3000	–	–
–	–	–	–	–	–	–	–	–	–	–	–	–	NC(=O)N1c2ccccc2[C@@H](O)[C@H](O)c2ccccc21	2.7	24	200	8	240
–	–	10.3	–	–	–	14.2	–	–	–	–	–	–	NC(=O)N1c2ccccc2C[C@@H](O[C@@H]2O[C@H](C(=O)O)[C@@H](O)[C@H](O)[C@H]2O)c2ccccc21	5.62	–	–	–	–

From ChEMBL document CHEMBL3526003, “Pharmacokinetics of the monohydroxy derivative of oxcarbazepine and its enantiomers after a single intravenous dose given as racemate compared with a single oral dose of oxcarbazepine” (Drug Metab Dispos, 2011)
